Data published in article PMC3270411 (Chemistry & biology, 2012).
Read-outs that look alike come from different tables or passages of the source.

Key:
MARK1 = MARK1 (Homo sapiens, UniProt Q9P0L2); test: KiNativ cellular kinase profiling; format: cell-based; conditions: for inhibition at 1 µM: A-375, read-out: Percent inhibition of kinase labeling by ATP-biotin; for Percent inhibition of kinase labeling by ATP-biotin: A375 cells, 1 μM, 3 hours, MARK1, labeling site Lys2
MARK2,MARK3 = test: KiNativ cellular kinase profiling; format: cell-based; conditions: A375 cells, 1 μM, 3 hours; MARK2,MARK3, labeling site Lys2
GSK3A = GSK3A (Homo sapiens, UniProt P49840); test: KiNativ cellular kinase profiling; format: cell-based; conditions: for inhibition at 1 µM: A-375, read-out: Percent inhibition of kinase labeling by ATP-biotin; for Percent inhibition of kinase labeling by ATP-biotin: A375 cells, 1 μM, 3 hours, GSK3A, labeling site Lys2
AurA,AurB,AurC = test: KiNativ cellular kinase profiling; format: cell-based; conditions: A375 cells, 1 μM, 3 hours, labeling site ATP Loop
PIP5K3 = PIP5K3 (Homo sapiens, UniProt Q9Y2I7); test: KiNativ cellular kinase profiling; format: cell-based; conditions: for inhibition at 1 µM: A-375, read-out: Percent inhibition of kinase labeling by ATP-biotin; for Percent inhibition of kinase labeling by ATP-biotin: A375 cells, 1 μM, 3 hours, PIP5K3, labeling site ATP
PKD1,PKD2 = test: KiNativ cellular kinase profiling; format: cell-based; conditions: A375 cells, 1 μM, 3 hours; PKD1,PKD2, labeling site Lys2
[1] = tested on: c-Jun phosphorylation and Erk, p38, JNK, Akt, Stat, NF-κB and Rsk pathway nodes; test: microscopy-based cellular pathway profiling with phospho-specific antibodies; format: cell-based; conditions: phospho-specific antibody microscopy
ABL,ARG = test: KiNativ cellular kinase profiling; format: cell-based; conditions: A375 cells, 1 μM, 3 hours, labeling site Lys1
ZAK = ZAK (Homo sapiens, UniProt Q9NYL2); test: KiNativ cellular kinase profiling; format: cell-based; conditions: for inhibition at 1 µM: A-375, read-out: Percent inhibition of kinase labeling by ATP-biotin; for Percent inhibition of kinase labeling by ATP-biotin: A375 cells, 1 μM, 3 hours, ZAK, labeling site Lys1
[2] = tested on: c-Jun phosphorylation (pSer73) in HeLa cells; test: LanthaScreen TR-FRET c-Jun phosphorylation assay in HeLa cells; format: cell-based; conditions: read-out: p-c-Jun EC50 (nM) Hela
Procedure, shortened: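 HeLa cells stably expressing GFP-c-Jun(1–79), 10,000/well in Opti-MEM with 0.5% charcoal/dextran-treated FBS, 25 mM Hepes pH 7.3, no phenol red; overnight. Pretreated 90 min with compound, then 30 min with 5 ng/ml TNF-α. Lysed in buffer containing 2 nM terbium anti-c-Jun pSer73 antibody; 60 min equilibration at room temperature. TR-FRET: excitation 340 nm, ratio Em 520/Em 490.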

BRAF = BRAF (Homo sapiens, UniProt P15056); test: KiNativ cellular kinase profiling; format: cell-based; conditions: for inhibition at 1 µM: A-375, read-out: Percent inhibition of kinase labeling by ATP-biotin; for Percent inhibition of kinase labeling by ATP-biotin: A375 cells, 1 μM, 3 hours, BRAF, labeling site Lys2
IRAK1 = IRAK1 (Homo sapiens, UniProt P51617); test: KiNativ cellular kinase profiling; format: cell-based; conditions: for inhibition at 1 µM: A-375, read-out: Percent inhibition of kinase labeling by ATP-biotin; for Percent inhibition of kinase labeling by ATP-biotin: A375 cells, 1 μM, 3 hours, IRAK1, labeling site Lys2
ROCK1,ROCK2 = test: KiNativ cellular kinase profiling; format: cell-based; conditions: A375 cells, 1 μM, 3 hours; ROCK1,ROCK2, labeling site Lys2
PKD1 = target: T1, PKD1 (Homo sapiens, UniProt Q15139); test: KiNativ cellular kinase profiling; format: cell-based; conditions: for inhibition at 1 µM: A-375, read-out: Percent inhibition of kinase labeling by ATP-biotin; for Percent inhibition of kinase labeling by ATP-biotin: A375 cells, 1 μM, 3 hours, PKD1, labeling site Lys1
T1 sequence (Q15139 1-912): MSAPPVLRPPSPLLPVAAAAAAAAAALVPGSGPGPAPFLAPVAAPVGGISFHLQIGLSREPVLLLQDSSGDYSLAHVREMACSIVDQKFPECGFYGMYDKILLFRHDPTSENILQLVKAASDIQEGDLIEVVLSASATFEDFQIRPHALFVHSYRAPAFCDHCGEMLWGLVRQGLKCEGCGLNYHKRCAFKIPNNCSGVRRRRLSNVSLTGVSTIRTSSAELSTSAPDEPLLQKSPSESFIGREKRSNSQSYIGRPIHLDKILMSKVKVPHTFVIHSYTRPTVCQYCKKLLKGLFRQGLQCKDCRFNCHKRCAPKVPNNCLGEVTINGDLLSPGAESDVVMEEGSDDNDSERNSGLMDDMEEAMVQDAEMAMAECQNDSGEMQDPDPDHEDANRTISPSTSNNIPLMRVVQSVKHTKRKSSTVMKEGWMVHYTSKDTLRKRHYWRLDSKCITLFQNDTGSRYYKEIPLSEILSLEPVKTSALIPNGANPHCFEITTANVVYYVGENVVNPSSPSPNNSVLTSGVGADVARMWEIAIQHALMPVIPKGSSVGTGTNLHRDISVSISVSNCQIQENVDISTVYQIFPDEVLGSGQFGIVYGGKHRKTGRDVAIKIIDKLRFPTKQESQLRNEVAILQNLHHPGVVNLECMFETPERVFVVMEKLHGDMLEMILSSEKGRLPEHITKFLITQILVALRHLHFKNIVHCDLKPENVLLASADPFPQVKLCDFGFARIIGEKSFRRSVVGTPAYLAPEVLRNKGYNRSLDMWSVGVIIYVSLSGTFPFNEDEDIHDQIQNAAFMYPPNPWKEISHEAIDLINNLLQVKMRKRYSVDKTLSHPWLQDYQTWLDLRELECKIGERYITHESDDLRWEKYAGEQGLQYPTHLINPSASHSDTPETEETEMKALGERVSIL

MARK3 = MARK3 (Homo sapiens, UniProt P27448); test: KiNativ cellular kinase profiling; format: cell-based; conditions: for inhibition at 1 µM: A-375, read-out: Percent inhibition of kinase labeling by ATP-biotin; for Percent inhibition of kinase labeling by ATP-biotin: A375 cells, 1 μM, 3 hours, MARK3, labeling site Lys1
TAO1,TAO3 = test: KiNativ cellular kinase profiling; format: cell-based; conditions: A375 cells, 1 μM, 3 hours; TAO1,TAO3, labeling site Lys2
DNAPK = DNAPK (Homo sapiens, UniProt P78527); test: KiNativ cellular kinase profiling; format: cell-based; conditions: A375 cells, 1 μM, 3 hours, labeling site ATP
[3] = tested on: c-Jun phosphorylation (phospho Ser73) in A375 cells; format: cell-based
p38a = p38a (Homo sapiens, UniProt Q16539); test: KiNativ cellular kinase profiling; format: cell-based; conditions: A375 cells, 1 μM, 3 hours
[4] = tested on: panel of 442 distinct kinases; test: KINOMEscan kinase-binding panel
[5] = read-out: p-c-Jun EC50 (nM) A375, A375 cells, anisomycin stimulation, microscopy
[6] = Hela cells, TNF-α stimulation, TR-FRET

p38a, sequence (Q16539 whole entry): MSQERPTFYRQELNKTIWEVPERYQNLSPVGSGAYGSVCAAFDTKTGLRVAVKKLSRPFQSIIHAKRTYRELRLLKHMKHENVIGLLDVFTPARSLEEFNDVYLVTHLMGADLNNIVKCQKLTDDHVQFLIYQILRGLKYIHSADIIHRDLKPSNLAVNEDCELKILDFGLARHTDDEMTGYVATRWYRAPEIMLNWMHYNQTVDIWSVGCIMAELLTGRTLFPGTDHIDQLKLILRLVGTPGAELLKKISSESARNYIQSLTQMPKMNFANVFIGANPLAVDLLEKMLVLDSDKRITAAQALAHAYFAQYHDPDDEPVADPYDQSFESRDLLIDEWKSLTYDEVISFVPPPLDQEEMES
ZAK, sequence (Q9NYL2 whole entry): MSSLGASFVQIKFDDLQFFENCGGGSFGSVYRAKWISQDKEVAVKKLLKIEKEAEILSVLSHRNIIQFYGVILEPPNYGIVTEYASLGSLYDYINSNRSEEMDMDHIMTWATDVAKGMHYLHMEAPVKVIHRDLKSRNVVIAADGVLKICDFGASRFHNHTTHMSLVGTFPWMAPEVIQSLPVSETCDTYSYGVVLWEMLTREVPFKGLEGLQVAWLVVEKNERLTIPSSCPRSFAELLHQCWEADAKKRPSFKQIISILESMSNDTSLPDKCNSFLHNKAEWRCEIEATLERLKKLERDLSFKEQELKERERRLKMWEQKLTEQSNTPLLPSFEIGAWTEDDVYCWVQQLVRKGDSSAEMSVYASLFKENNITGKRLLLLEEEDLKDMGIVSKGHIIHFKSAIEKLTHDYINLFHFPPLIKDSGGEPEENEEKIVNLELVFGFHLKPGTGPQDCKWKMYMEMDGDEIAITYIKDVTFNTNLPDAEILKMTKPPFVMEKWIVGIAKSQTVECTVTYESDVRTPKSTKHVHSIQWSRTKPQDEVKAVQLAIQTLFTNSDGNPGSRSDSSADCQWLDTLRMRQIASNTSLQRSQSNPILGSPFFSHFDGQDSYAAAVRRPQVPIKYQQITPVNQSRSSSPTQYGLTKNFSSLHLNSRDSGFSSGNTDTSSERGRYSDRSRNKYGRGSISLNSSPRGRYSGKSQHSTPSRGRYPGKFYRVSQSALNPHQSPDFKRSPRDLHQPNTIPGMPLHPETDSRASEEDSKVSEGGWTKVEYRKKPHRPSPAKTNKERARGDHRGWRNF
PIP5K3, sequence (Q9Y2I7 whole entry): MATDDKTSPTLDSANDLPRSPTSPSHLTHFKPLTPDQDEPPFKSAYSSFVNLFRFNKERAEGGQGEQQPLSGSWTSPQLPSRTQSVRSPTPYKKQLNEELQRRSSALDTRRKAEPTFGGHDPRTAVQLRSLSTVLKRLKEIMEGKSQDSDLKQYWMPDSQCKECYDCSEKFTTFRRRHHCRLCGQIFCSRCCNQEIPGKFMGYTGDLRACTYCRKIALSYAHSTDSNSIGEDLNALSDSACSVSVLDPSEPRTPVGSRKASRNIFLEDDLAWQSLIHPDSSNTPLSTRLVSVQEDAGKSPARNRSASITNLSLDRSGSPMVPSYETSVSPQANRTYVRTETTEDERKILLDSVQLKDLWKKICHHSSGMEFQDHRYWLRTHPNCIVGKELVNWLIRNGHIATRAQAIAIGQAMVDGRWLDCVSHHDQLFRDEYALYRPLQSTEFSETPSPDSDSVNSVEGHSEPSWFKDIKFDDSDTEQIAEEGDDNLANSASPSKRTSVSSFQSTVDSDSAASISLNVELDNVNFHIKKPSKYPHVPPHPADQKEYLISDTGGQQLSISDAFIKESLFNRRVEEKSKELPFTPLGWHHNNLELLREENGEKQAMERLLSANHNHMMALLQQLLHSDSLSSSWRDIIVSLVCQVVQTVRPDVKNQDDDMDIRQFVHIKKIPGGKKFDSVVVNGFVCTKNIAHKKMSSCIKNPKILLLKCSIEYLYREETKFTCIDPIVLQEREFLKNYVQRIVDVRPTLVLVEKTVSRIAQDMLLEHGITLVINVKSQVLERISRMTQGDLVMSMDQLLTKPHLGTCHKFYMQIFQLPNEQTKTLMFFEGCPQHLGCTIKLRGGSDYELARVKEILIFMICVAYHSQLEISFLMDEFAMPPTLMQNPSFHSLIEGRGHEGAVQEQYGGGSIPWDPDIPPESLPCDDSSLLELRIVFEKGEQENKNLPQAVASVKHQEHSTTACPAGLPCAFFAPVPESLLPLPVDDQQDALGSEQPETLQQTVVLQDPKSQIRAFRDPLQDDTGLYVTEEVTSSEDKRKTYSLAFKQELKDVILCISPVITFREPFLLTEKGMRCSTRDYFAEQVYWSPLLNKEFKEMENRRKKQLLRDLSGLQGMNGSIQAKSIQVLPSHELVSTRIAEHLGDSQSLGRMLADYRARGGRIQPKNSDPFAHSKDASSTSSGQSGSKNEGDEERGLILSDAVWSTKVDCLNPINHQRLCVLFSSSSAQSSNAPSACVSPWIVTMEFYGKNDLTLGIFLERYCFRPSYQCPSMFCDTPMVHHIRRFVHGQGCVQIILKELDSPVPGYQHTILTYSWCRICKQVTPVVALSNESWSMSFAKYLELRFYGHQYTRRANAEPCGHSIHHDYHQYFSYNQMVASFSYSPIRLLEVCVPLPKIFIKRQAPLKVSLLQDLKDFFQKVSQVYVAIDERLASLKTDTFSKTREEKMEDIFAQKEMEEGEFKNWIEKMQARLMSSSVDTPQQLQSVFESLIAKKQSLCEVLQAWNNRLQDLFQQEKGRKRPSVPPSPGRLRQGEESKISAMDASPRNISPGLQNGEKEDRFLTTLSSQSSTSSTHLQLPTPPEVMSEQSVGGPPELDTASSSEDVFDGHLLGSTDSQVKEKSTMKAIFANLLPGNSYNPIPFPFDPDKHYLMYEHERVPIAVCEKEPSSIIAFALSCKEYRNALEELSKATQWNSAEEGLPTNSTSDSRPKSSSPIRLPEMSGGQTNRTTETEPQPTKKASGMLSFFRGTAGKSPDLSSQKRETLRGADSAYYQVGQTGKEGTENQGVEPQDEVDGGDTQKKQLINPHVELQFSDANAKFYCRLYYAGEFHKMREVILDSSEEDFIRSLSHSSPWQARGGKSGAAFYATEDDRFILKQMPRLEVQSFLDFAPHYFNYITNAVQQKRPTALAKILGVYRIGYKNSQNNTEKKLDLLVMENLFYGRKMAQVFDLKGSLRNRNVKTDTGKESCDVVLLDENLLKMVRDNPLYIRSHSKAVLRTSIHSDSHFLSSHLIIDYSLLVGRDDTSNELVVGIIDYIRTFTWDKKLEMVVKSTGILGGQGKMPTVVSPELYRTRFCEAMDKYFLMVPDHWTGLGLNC
BRAF, sequence (P15056 whole entry): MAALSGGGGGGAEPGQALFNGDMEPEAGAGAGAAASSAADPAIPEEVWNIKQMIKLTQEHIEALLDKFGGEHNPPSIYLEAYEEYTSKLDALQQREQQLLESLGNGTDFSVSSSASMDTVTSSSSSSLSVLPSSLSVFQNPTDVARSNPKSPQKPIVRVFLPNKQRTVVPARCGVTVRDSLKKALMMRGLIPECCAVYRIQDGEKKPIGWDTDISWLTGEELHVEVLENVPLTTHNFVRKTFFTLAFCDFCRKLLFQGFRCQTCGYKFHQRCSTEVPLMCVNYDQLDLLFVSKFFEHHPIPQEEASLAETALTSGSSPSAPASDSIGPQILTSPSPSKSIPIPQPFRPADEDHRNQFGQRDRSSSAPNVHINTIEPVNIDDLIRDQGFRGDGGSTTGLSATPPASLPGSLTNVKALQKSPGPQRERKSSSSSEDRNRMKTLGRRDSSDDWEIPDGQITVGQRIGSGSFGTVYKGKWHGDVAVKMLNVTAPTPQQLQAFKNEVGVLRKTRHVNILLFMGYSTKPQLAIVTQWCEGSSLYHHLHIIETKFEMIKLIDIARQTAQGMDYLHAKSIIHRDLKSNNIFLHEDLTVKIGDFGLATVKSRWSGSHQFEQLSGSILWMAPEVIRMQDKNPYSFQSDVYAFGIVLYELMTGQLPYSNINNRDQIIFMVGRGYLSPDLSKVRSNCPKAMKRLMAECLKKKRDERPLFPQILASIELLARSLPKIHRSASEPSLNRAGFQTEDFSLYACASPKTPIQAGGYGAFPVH
IRAK1, sequence (P51617 whole entry, species assumed): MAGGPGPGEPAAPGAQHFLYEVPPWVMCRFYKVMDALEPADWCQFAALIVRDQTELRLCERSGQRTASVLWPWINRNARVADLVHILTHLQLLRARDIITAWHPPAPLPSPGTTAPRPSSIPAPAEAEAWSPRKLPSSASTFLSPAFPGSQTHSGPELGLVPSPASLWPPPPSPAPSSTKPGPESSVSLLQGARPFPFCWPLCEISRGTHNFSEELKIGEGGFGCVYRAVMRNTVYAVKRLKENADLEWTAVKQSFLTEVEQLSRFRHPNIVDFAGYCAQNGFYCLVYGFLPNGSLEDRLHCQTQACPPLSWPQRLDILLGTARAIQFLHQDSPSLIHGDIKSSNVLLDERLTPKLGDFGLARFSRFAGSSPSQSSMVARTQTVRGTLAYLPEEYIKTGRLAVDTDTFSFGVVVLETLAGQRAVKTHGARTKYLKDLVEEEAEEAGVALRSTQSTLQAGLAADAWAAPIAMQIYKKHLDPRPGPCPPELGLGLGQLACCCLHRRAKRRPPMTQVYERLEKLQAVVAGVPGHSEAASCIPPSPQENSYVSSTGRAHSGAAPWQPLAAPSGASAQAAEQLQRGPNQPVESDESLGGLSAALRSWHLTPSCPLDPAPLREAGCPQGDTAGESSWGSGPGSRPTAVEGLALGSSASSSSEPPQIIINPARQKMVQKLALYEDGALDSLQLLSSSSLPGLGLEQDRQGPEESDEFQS

inhibition at 1 µM (MARK1) | inhibition at 1 µM (GSK3A) | inhibition at 1 µM (PIP5K3) | inhibition at 1 µM (ZAK) | EC50 ([2]; Homo sapiens, HeLa) | inhibition at 1 µM (BRAF) | inhibition at 1 µM (IRAK1) | inhibition at 1 µM (PKD1) | inhibition at 1 µM (MARK3) | Compound | Percent inhibition of kinase labeling by ATP-biotin (MARK2,MARK3) | Percent inhibition of kinase labeling by ATP-biotin (AurA,AurB,AurC) | Percent inhibition of kinase labeling by ATP-biotin (PKD1,PKD2) | on-/off-pathway activity in cellular pathway profiling [1] | Percent inhibition of kinase labeling by ATP-biotin (ABL,ARG) | Percent inhibition of kinase labeling by ATP-biotin (ROCK1,ROCK2) | Percent inhibition of kinase labeling by ATP-biotin (TAO1,TAO3) | Percent inhibition of kinase labeling by ATP-biotin (MARK1) | Percent inhibition of kinase labeling by ATP-biotin (GSK3A) | Percent inhibition of kinase labeling by ATP-biotin (DNAPK; first of two table lines) | Percent inhibition of kinase labeling by ATP-biotin (DNAPK; second of two table lines) | also measured
18.6% | 40.7% | 99.3% | 84.4% | 48 nM | 27.8% | 5.4% | 29.4% | -27.8% | CN(C)C/C=C/C(=O)Nc1cccc(C(=O)Nc2ccc(Nc3nccc(-c4c(-c5ccccc5)nn5ccccc45)n3)cc2)c1 [JNK-IN-11] | 0.4% | 53.8% | 10.4% | off-pathway activity | 56.1% | −33.9% | 34.1% | – | – | – | – | –
– | – | – | – | – | – | – | – | – | CCC(=O)Nc1cccc(C(=O)Nc2ccc(Nc3nccc(-c4cccnc4)n3)cc2)c1 [JNK-IN-6] | 22.9% | 4.9% | 15.9% | – | −1.4% | 11.6% | 35.8% | 23.9% | 6.8% | 51.1% | 31.7% | Percent inhibition of kinase labeling by ATP-biotin (PIP5K3): 16.8%; EC50 [3, 5]: 1900 nM; Percent inhibition of kinase labeling by ATP-biotin (p38a; labeling site Lys2): 32.6%; Percent inhibition of kinase labeling by ATP-biotin (p38a; labeling site Other): 12.4%; Percent inhibition of kinase labeling by ATP-biotin (ZAK): 3%; EC50 [2, 6]: 6760 nM; Percent inhibition of kinase labeling by ATP-biotin (BRAF): 8.9%; Percent inhibition of kinase labeling by ATP-biotin (IRAK1): −4.6%; Percent inhibition of kinase labeling by ATP-biotin (PKD1): 28.7%; Percent inhibition of kinase labeling by ATP-biotin (MARK3): −7.3%
8.9% | 10.6% | 18.7% | -7.8% | 486 nM | -23.7% | 0.8% | 8.6% | -12% | Cc1cc(NC(=O)c2cccc(NC(=O)/C=C/CN(C)C)c2)ccc1Nc1nccc(-c2cccnc2)n1 [JNK-IN-8] | 13.9% | −11.3% | −3% | only on-pathway activity | −2.7% | −17.1% | 2.9% | – | – | – | – | EC50 ([3]; Homo sapiens, A-375, read-out: p-c-Jun EC50 (nM) A375): 338 nM
– | – | – | – | – | – | – | – | – | CN(C)C/C=C/C(=O)Nc1cccc(C(=O)Nc2ccc(Nc3nccc(/C(C#N)=C4\Nc5ccccc5S4)n3)cc2)c1 [JNK-IN-12] | −38.7% | −20.9% | −39.3% | only on-pathway activity | 7.9% | −91% | −10.8% | −43.5% | −7.7% | −65.4% | −80.7% | Percent inhibition of kinase labeling by ATP-biotin (PIP5K3): −11.4%; EC50 [3, 5]: 134 nM; Percent inhibition of kinase labeling by ATP-biotin (p38a; labeling site Lys2): −28%; Percent inhibition of kinase labeling by ATP-biotin (p38a; labeling site Other): −13.8%; Percent inhibition of kinase labeling by ATP-biotin (ZAK): −40.2%; EC50 [2, 6]: 605 nM; S (10) score (ratio number of kinases inhibited more than 90 percent) ([4]; screening concentration 1 μM): 0.025; Percent inhibition of kinase labeling by ATP-biotin (BRAF): 6.2%; Percent inhibition of kinase labeling by ATP-biotin (IRAK1): −14.9%; Percent inhibition of kinase labeling by ATP-biotin (PKD1): −21.6%; Percent inhibition of kinase labeling by ATP-biotin (MARK3): −67.9%

Compound | inhibition at 1 µM (MARK1) | inhibition at 1 µM (GSK3A) | inhibition at 1 µM (PIP5K3) | inhibition at 1 µM (ZAK) | EC50 ([2]; Homo sapiens, HeLa) | inhibition at 1 µM (BRAF) | inhibition at 1 µM (IRAK1) | inhibition at 1 µM (PKD1) | inhibition at 1 µM (MARK3) | Percent inhibition of kinase labeling by ATP-biotin (MARK2,MARK3) | Percent inhibition of kinase labeling by ATP-biotin (AurA,AurB,AurC) | Percent inhibition of kinase labeling by ATP-biotin (PKD1,PKD2) | on-/off-pathway activity in cellular pathway profiling [1] | Percent inhibition of kinase labeling by ATP-biotin (ABL,ARG) | Percent inhibition of kinase labeling by ATP-biotin (ROCK1,ROCK2) | Percent inhibition of kinase labeling by ATP-biotin (TAO1,TAO3) | Percent inhibition of kinase labeling by ATP-biotin (MARK1) | Percent inhibition of kinase labeling by ATP-biotin (GSK3A) | Percent inhibition of kinase labeling by ATP-biotin (DNAPK; first of two table lines) | Percent inhibition of kinase labeling by ATP-biotin (DNAPK; second of two table lines) | also measured
CN(C)C/C=C/C(=O)Nc1cccc(C(=O)Nc2ccc(Nc3nccc(-c4cccnc4)n3)cc2)c1 [JNK-IN-7] | 7.9% | 20.4% | 91.8% | 15.5% | 130 nM | 7% | 81% | 2% | -13.5% | 26.5% | 19.1% | 18.2% | only on-pathway activity | 1.9% | −21.5% | 13.1% | – | – | – | – | number of kinases with binding inhibition of 95% or more ([4]; 1.0 μM): approximately 14 kinases
